These results are taken from ChEMBL document CHEMBL1137227, “Identification of a selective inverse agonist for the orphan nuclear receptor estrogen-related receptor alpha” (J Med Chem, 2004).

Test [1] has as its target T1, Steroid hormone receptor ERR1 (Homo sapiens, UniProt P11474).
T1 sequence (P11474 whole entry): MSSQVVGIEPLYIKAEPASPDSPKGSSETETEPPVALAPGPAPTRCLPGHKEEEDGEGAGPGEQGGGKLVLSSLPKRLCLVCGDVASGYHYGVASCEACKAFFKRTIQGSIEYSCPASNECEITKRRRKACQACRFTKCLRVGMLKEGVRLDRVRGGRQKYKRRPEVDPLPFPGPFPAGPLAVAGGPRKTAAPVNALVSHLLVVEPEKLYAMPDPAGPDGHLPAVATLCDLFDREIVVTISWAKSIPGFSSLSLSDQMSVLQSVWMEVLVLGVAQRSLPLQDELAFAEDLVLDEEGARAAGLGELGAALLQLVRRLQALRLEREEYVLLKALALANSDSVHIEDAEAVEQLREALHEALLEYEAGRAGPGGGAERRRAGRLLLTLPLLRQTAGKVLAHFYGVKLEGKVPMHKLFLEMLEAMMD
The test is described as follows: Inhibition of estrogen-related receptor alpha Gal4 activity; not active. In outline:
(§1)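 Cell-based cotransfection assay in Gal4-ERRα format. IC50 fitted by nonlinear regression to 10-dose titration curves and averaged over at least two experiments. Standard error of the mean typically under 30% per experiment. NA means not active under assay conditions.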

Test [2] has as its target T2, Steroid hormone receptor ERR1 (Homo sapiens) (UniProt P11474).
T2 sequence (whole entry): T1 sequence (P11474 whole entry)
In words: Percent inhibition of estrogen-related receptor alpha Gal4 activity at 10 uM. In outline:
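Gal4-ERRα cell-based cotransfection assay with compound tested at a single concentration of 10 μM. Activity expressed as percent inhibition of ERRα-driven Gal4 signal.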

The target in test [3] is T1, Steroid hormone receptor ERR1. In words: (§2) Inhibition of estrogen-related receptor alpha Gal4 activity.
The target is the same in test [4]. The test is described as §2. In outline:
as §1
The source holds these as a separate data set.

The target is the same in test [5]. The test is described as follows: Inhibition of estrogen-related receptor alpha in FP assay.

Where “and” joins values, the source holds several entries; their conditions need not be identical. Equal values may be shown once.

In general, IC50 refers to the concentration that inhibits the measured activity by half. A high value points to a need for much substance. As to `COc1cc(/C=C(\C#N)C(=O)Nc2nccs2)ccc1OCCOc1c(C)cccc1C`, the IC50 entry in test [1] is listed as “Not Active”.

What is called inhibition is the drop in the measured response relative to a control, in per cent. For `CCc1nnc(NC(=O)/C(C#N)=C/c2ccc(OCCOc3c(C)cccc3C)c(OC)c2)s1`, the inhibition in test [2] worked out at 96%. The compound further yielded an IC50 in test [3] of 2000 nM.

On to `CCc1nnc(NC(=O)/C(C#N)=C/c2ccc(OCc3ccccc3OC(F)(F)F)c(OC)c2)s1`, for which the inhibition in test [2] came out at 101%. In test [3], this compound had a half-maximal inhibitory concentration (IC50) of 1800 nM.

`COc1cc(/C=C(\C#N)C(=O)Nc2nnc(SC)s2)ccc1OCCOc1c(C)cccc1C`: the inhibition in test [2] amounted to 92%. It took 2600 nM to reach half-maximal inhibition in test [3] (IC50).

With `COc1cc(/C=C(\C#N)C(=O)Nc2nnc(-c3ccccc3)s2)ccc1OCc1ccc(C(F)(F)F)cc1C(F)(F)F`, in test [2], the inhibition turned out to be 105%. In test [3], this compound registered a half-inhibitory concentration (IC50) of 500 nM.

Consider `COc1cc(/C=C(\C#N)C(=O)Nc2nnc(-c3ccc(N(C)C)cc3)s2)ccc1OCCOc1c(C)cccc1C`, for which, in test [2], the inhibition stood at 74%. The IC50 in test [3] worked out at 2000 nM.

In the case of `CCC1=NN2C/C(=C/c3ccc(OCCOc4c(C)cccc4C)c(OC)c3)C(=O)N=C2S1`, the half-maximal inhibitory concentration (IC50) in test [4] was determined as 2300 nM; in test [5], 1400 nM.

Take `COc1cc(/C=C(\C#N)C(=O)Nc2nnc(C(F)(F)F)s2)ccc1OCc1ccc(C(F)(F)F)cc1C(F)(F)F`: the inhibition in test [2] was determined as 109%.

Regarding `CCc1nnc(NC(=O)/C(C#N)=C/c2ccc(OCc3cc(F)ccc3C(F)(F)F)c(OC)c2)s1`, in test [3], the 50% inhibitory concentration (IC50) is 800 nM and 1700 nM.

For the compound `COc1cc(/C=C(\C#N)C(=O)Nc2nncs2)ccc1OCc1ccc(C(F)(F)F)cc1C(F)(F)F`, the inhibition in test [2] amounted to 99%. Besides, it took 750 nM to reach half-maximal inhibition in test [3] (IC50).

`COc1cc(/C=C(\C#N)C(=O)Nc2nnc(SC)s2)ccc1OCc1ccc(C(F)(F)F)cc1C(F)(F)F`: the inhibition in test [2] is 105%. Also, in test [3], half-maximal inhibition (IC50) was put at 440 nM.

Turning to `CCc1nnc(NC(=O)/C(C#N)=C/c2ccc(OCc3ccccc3Br)c(OC)c2)s1`, the inhibition in test [2] was found to be 57%. In test [3], this compound registered an IC50 of 2200 nM.

`CCc1nnc(NC(=O)/C(C#N)=C/c2ccc(OCc3c(F)cccc3C(F)(F)F)c(OC)c2)s1`: the half-maximal inhibitory concentration (IC50) result in test [1] is “Not Active”.

For `COc1cc(/C=C(\C#N)C(=O)Nc2nnc(C(F)(F)F)s2)ccc1OCCOc1c(C)cccc1C`, in test [2], the inhibition is 112%. This compound registered a half-maximal inhibitory concentration (IC50) in test [3] of 1500 nM.

In the case of `CCc1nnc(NC(=O)/C(C#N)=C/c2ccc(OCc3cc(C(F)(F)F)ccc3C(F)(F)F)c(OC)c2)s1`, the half-inhibitory concentration (IC50) result in test [1] is reported as “Not Active”.

On to `CCc1nnc(NC(=O)/C(C#N)=C/c2ccc(OCc3cccc4ccccc34)c(OC)c2)s1`, for which the inhibition in test [2] was determined as 90%. The IC50 in test [3] was determined as 1800 nM.

For the compound `COc1cc(/C=C(\C#N)C(=O)Nc2nnc(C(C)(C)C)s2)ccc1OCc1ccc(C(F)(F)F)cc1C(F)(F)F`, the inhibition in test [2] is 43%. This compound displayed an IC50 in test [3] of more than 10000 nM.

Take `CCc1nnc(NC(=O)/C(C#N)=C/c2ccc(OCc3ccc(C(F)(F)F)cc3C(F)(F)F)c(OC)c2)s1`: the inhibition in test [2] is 106% and 104% and 99%. Besides, the IC50 in test [3] was 400 nM and 610 nM and 540 nM.

Take `CCc1nnc(NC(=O)/C(C#N)=C/c2ccc(OCCOc3c(C)cccc3C)c(OC)c2)o1`: the inhibition in test [2] was 88%. In test [3], this compound displayed an IC50 of 3300 nM.

As for `COc1cc(/C=C(\C#N)C(=O)Nc2nnc(C(C)(C)C)s2)ccc1OCCOc1c(C)cccc1C`, in test [2], the inhibition was 104%. Besides, half-maximal inhibition in test [3] (IC50) was put at 1700 nM.

As to `COc1cc(/C=C(\C#N)C(=O)Nc2nncs2)ccc1OCCOc1c(C)cccc1C`, the inhibition in test [2] worked out at 103%. The compound also gave a 50% inhibitory concentration (IC50) in test [3] of 1400 nM.

In the case of `CCc1nnc(NC(=O)/C(C#N)=C/c2ccc(OCc3ccc(F)cc3C(F)(F)F)c(OC)c2)s1`, in test [2], the inhibition was 109% and 90%. Besides, the IC50 in test [3] was 920 nM and 1500 nM.
